How the values were obtained:
[1] = biological target: T1, Macrophage migration inhibitory factor (Homo sapiens) (UniProt P14174); assay: Inhibitory activity against macrophage migration inhibitory factor tautomerase (MIF) at a concentration of 0.5 mM
T1 sequence (whole entry): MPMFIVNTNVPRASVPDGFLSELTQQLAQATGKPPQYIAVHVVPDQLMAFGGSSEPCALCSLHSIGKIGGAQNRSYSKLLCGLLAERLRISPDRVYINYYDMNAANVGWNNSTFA
Summary of the method: (§1)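 Recombinant human MIF expressed in E. coli. The substrate is L-dopachrome methyl ester, generated by oxidizing 10 mM precursor stocks in 10 mM sodium phosphate, pH 6.0, with sodium periodate for 10 min, then quenching with methionine. Final substrate is 0.5 mM, with test compound at the stated concentration. The reaction starts on adding MIF from a 20 mg/mL stock. Percent inhibition is taken from the absorbance decrease at 475 nm over 1 min.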

[2] = biological target: T1, Macrophage migration inhibitory factor (Homo sapiens); assay: Inhibitory activity against macrophage migration inhibitory factor tautomerase (MIF) at a concentration of 0.25 mM; summary of the method: as §1
[3] = biological target: T1, Macrophage migration inhibitory factor (Homo sapiens); assay: Inhibitory activity against macrophage migration inhibitory factor tautomerase (MIF) at a concentration of 0.06 mM; summary of the method: as §1
[4] = biological target: T1, Macrophage migration inhibitory factor (Homo sapiens); assay: Inhibitory activity against macrophage migration inhibitory factor tautomerase (MIF) at a concentration of 0.125 mM; summary of the method: as §1
[5] = biological target: T1, Macrophage migration inhibitory factor (Homo sapiens); assay: Inhibitory activity against macrophage migration inhibitory factor tautomerase (MIF) at a concentration of 0.02 mM; summary of the method: as §1

| Structure (SMILES) | inhibition [1] [%] | inhibition [2] [%] | inhibition [3] [%] | inhibition [4] [%] | inhibition [5] [%] |
| --- | --- | --- | --- | --- | --- |
| COC(=O)C1(C)CC2=CC(=O)C(O)=CC2=N1 (racemic) | 34 |  |  |  |  |
| O=C1C=C2C(=NC(C(=O)O)C2O)C=C1O (stereo not drawn) | 100 | 98 | 9 | 41 |  |
| C[N+]1=C2C=C(O)C(=O)C=C2C(O)C1 (stereo not drawn) | 98 | 79 |  | 54 | 21 |
| CCOC(=O)/C=C/C1=CC(O)C(O)=CC1 (stereo not drawn) | 0 |  |  |  |  |
| CCCC(C(N)=O)C1=CC(O)C(O)=CC1 (stereo not drawn) | 0 |  |  |  |  |
| CC1N=C2C=C(O)C(=O)C=C2C1O (stereo not drawn) | 92 | 88 | 22 | 54 |  |

Second part, the compound after the results:

| inhibition [1] [%] | inhibition [2] [%] | inhibition [3] [%] | inhibition [4] [%] | inhibition [5] [%] | Structure (SMILES) |
| --- | --- | --- | --- | --- | --- |
| 35 |  |  |  |  | CC1(C(=O)O)CC2=CC(=O)C(O)=CC2=N1 (racemic) |
| 45 |  |  |  |  | COC(=O)[C@]1(C)CC2=CC(=O)C(O)=CC2=N1 |
| 29 |  |  |  |  | C[C@@]1(C(=O)O)CC2=CC(=O)C(O)=CC2=N1 |

From ChEMBL document CHEMBL1131879, “Inhibition of macrophage migration inhibitory factor (MIF) tautomerase activity by dopachrome analogs” (Bioorg Med Chem Lett, 1999)
